Experimental data gathered from unrelated publications.
Protocols differ between the studies behind these lines.
Target: Activated CDC42 kinase 1 (TNK2, Homo sapiens, UniProt Q07912)

With `CN(C)c1nccc(-c2cnn3ncccc23)n1` the remaining binding was 100% (binding; 1 µM).
`CNCc1ccccc1-c1csc([C@@H](C)Nc2nc(C)nc3cc(OC)c(OC)cc23)c1` gave a remaining binding of 100% (cell-free assay; competition with immobilised ligand; 1 µM).
The remaining binding of `CCN1CCN(Cc2ccc(C(=O)Nc3ccc(C)c(Oc4ccc5c(c4)CC(=O)N5)c3)cc2C(F)(F)F)CC1` is reported as 100% (binding; competition with immobilised ligand; 1 µM).
For `COc1cc(-c2cn(C3CCc4c(F)cccc4N(CC(F)(F)F)C3=O)nn2)ccc1-n1cnc(C)c1` (stereo not shown), the remaining binding was 100% (cell-free assay; competition with immobilised ligand; 1 µM).
`CN1CC[C@H](c2c(O)cc(O)c3c(=O)cc(-c4ccccc4Cl)oc23)[C@H](O)C1` has a remaining binding of 74% (cell-free assay; competition with immobilised ligand; 10 µM).
`CN(C)C(=O)Cn1cc(-c2nc(C3(c4ccc(-c5cnc(N)nc5)cc4)CC3)no2)cn1` has a remaining binding of 96% (cell-free assay; competition with immobilised ligand; 1 µM).
`CS(=O)(=O)CCNCc1ccc(-c2ccc3ncnc(Nc4ccc(OCc5cccc(F)c5)c(Cl)c4)c3c2)o1` gave a remaining binding of 100% (cell-free assay; competition with immobilised ligand; 0.1 µM).
With `N[C@H]1CCN(c2nccc(-c3cnn4ncccc34)n2)C1` the remaining binding was 77% (binding; 1 µM).
For `C[C@@H](c1ccc(-n2cnc3c(N)ncnc32)cc1)N1CCc2nn(C)c(Cc3ccccc3)c2C1=O`, the remaining binding was 82% (binding; competition with immobilised ligand; 0.1 µM).
With `C[C@@H]1CCN(c2nccc(-c3cnn4ncccc34)n2)C1` the remaining binding was 100% (binding; 1 µM).
`CCN(CC)CCNC(=O)c1c(C)[nH]c(/C=C2\C(=O)Nc3ccc(F)cc32)c1C` has a remaining binding of 93% (cell-free assay; competition with immobilised ligand; 0.1 µM).
`CCS(=O)(=O)c1cc2cc(C[C@](O)(CC(C)(C)c3ccc(F)cc3C(N)=O)C(F)(F)F)[nH]c2cn1` has a remaining binding of 100% (cell-free assay; competition with immobilised ligand; 1 µM).
`O=C(c1ccc(Nc2ncc(Cl)c(-c3ccc(Cl)s3)n2)cc1)N1CCC(N2CCCC2)CC1` has a remaining binding of 44% (binding; competition with immobilised ligand; 1 µM).
With `COc1cnc(Nc2cccc(S(N)(=O)=O)c2)nc1N1CCN(c2ccccc2)C(=O)C1` the remaining binding was 100% (binding; competition with immobilised ligand; 1 µM).
`C[C@H](c1ccc(F)cc1)N(Cc1cccc(C(=O)O)c1)C(=O)c1cnc2ccccc2c1` gave a remaining binding of 100% (cell-free assay; competition with immobilised ligand; 1 µM).
`Nc1ncc2c(n1)-c1c([nH]c3ccc(C#CC4CC4)cc13)CCCC2` has a remaining binding of 100% (binding; competition with immobilised ligand; 1 µM).
With `O=C(NCCCN1CCOCC1)c1ccc(Nc2nccc(-c3cc4ccccc4s3)n2)cc1` the remaining binding was 63% (binding; competition with immobilised ligand; 1 µM).
The remaining binding of `C=CC(=O)N1CCC(C(=O)NCC(=O)N2CCN(c3nc(-c4cnc(N)nc4C(F)F)nc(N4CCOCC4)n3)CC2)CC1` is reported as 100% (binding; competition with immobilised ligand; 1 µM).
`Cc1nc(Nc2ncc(C(=O)Nc3c(C)cccc3Cl)s2)cc(N2CCN(CCO)CC2)n1` has a remaining binding of 0% (cell-free assay; competition with immobilised ligand; 10 µM).
The remaining binding of `CO[C@@H](C)c1c(Nc2ccc([C@H](N(C)C(=O)C3CCS(=O)(=O)CC3)C(F)(F)F)cc2)cnc2cc(Cl)nn12` is reported as 100% (cell-free assay; competition with immobilised ligand; 1 µM).
For `Cc1c(-c2ccccc2)oc2c(C(=O)OCCN3CCCCC3)cccc2c1=O`, the remaining binding was 94% (cell-free assay; competition with immobilised ligand; 10 µM).
`CN(C)c1nccc(-c2cnc3ncccn23)n1` gave a remaining binding of 99% (binding; 1 µM).
